Assay [1] concerns the target Potassium voltage-gated channel subfamily KQT member 1 (Homo sapiens) (UniProt P51787). In words: blockers of human KCNQ1 channel – cell-based, Tl flux, duplicate, confirmation (AID 588353).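 Also: 0% = buffer control ratio and 100% = XE991 inhibitor control ratio.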 Particulars: KCNQ1 cell line, FluxOR thallium flux fluorescence, at 10 µM, hits give high values. In short, it runs like this:
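Material: KCNQ1 CHO cells; also added: Thallium-potassium depolarizing stimulus buffer; timing: dye loading 90 min, compound 20 min, both room temperature; signal: FluxOR thallium flux fluorescence, 10 s baseline plus 110 s; evaluation: percent inhibition relative to buffer and XE991; benchmarks: buffer and XE991; repeats: duplicates, mean used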

The nature of assay [2]: nonspecific activity in CHO-K1 cells without KCNQ1 – parental CHO cells, Tl flux, counter-screen for KCNQ1 inhibitor project (AID 588366;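 active = mean of duplicate thallium-flux fluorescence ratios in parental host cells more than 5 SD below the buffer control mean, cut at about 0.38 in these data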;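 also: ratio is peak minus minimum fluorescence divided by baseline fluorescence; actives read low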). To be noted: parental CHO-K1, FluxOR thallium flux fluorescence ratio; at 10 µM; hits give low values; zero means no signal rise above baseline. In outline:
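Assay system: CHO-K1 parental line without KCNQ1; Control set: buffer-only controls; Detection: kinetic Tl+ flux fluorescence with FluxOR dye; Schedule: FluxOR dye loading 90 min, compound exposure 20 min, room temperature.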

The target of assay [3] is Potassium voltage-gated channel subfamily KQT member 1 (Homo sapiens) (UniProt P51787). Put plainly: block of human KCNQ1 potassium current – cell-based, automated electrophysiology, orthogonal assay, confirmation (AID 624120;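 active = KCNQ1 current drop exceeding 3 SD of negative control wells, seen in both duplicate runs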). Particulars: KCNQ1-CHO cells, automated patch clamp current; at 10 µM. In short, it runs like this: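 Material: CHO cells expressing human KCNQ1 potassium channel; replication: duplicates; probe or stimulus: voltage stimulus of 2,000 ms steps to +40 mV, -80 mV holding; measured by: automated perforated-patch voltage clamp using amphotericin B; medium: pH 7.4 external buffer; dosing: single test compound dose of 10 µM final; read-out: steady-state current change vs pre-compound, percent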

For assay [4], the target named is Potassium voltage-gated channel subfamily KQT member 2 (Rattus norvegicus) (UniProt O88943). In words: block of rat KCNQ2 potassium channel – cell-based, selectivity assay for KCNQ1 inhibitor project (AID 651746;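 active = mean percent inhibition of the KCNQ2 thallium signal more than 5 SD above the buffer-only control wells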;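 as to inhibition: 0% = buffer control wells and 100% = XE-991 inhibitor control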). Particulars: KCNQ2 cells, FluxOR thallium flux fluorescence, at 10 µM; hits give high values.
Assay [5] has as its target Potassium voltage-gated channel subfamily E member 1 (Homo sapiens) + Potassium voltage-gated channel subfamily KQT member 1 (Homo sapiens) (UniProt P15382+P51787). In words: block of human IKs channel complex – CHO-K1 cells, thallium flux, FluxOR, selectivity assay for KCNQ1 inhibitor project (AID 652147;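 active = mean percent inhibition of duplicate wells above the buffer-only control mean plus 3 SD of those controls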;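 as to inhibition: 0% = buffer only wells and 100% = XE-991 inhibitor control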). To be noted: KCNQ1/KCNE1 cells, FluxOR thallium flux fluorescence, at 10 µM; hits give high values. In outline:
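System – KCNQ1/KCNE1 cells · Also added – depolarizing thallium/potassium stimulus, 5x stock with 12.5 mM Tl2SO4 and K2SO4 · Incubation – dye 90 min and compound 20 min at room temperature · Signal – kinetic FluxOR thallium-sensitive fluorescence, 1 Hz sampling, 150 s post-stimulus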

This is one part of the list. Values without a mark were called inactive. Active and inactive are the calls of the source.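 The calls were made as follows, unless noted: active = primary screen active, with duplicate mean exceeding buffer control mean plus 3 SD of buffer wells (cut at about 28% in these data); inactive = the rest.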

Chain of Potassium voltage-gated channel subfamily E member 1 (Homo sapiens) + Potassium voltage-gated channel subfamily KQT member 1 (Homo sapiens) (P51787 whole entry, looked up): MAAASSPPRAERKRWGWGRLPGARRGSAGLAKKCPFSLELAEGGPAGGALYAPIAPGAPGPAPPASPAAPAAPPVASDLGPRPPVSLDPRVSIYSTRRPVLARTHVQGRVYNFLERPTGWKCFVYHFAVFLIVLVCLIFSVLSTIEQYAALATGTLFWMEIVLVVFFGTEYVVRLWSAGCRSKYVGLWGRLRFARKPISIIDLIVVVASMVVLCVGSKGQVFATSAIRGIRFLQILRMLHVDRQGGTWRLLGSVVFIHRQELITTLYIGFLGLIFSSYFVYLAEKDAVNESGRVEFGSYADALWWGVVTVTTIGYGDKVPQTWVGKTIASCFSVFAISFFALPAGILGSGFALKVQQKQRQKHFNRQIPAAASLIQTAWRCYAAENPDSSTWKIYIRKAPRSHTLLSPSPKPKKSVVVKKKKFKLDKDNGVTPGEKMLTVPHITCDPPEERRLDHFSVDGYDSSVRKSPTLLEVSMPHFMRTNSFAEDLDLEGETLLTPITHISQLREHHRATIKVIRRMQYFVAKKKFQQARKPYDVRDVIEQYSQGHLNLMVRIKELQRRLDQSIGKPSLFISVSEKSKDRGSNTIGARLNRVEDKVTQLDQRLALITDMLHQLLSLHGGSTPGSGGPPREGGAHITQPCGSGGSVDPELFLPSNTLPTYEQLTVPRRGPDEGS
Chain of Potassium voltage-gated channel subfamily KQT member 1 (Homo sapiens) (P51787 whole entry, looked up): as above
Chain of Potassium voltage-gated channel subfamily KQT member 2 (Rattus norvegicus) (O88943 whole entry, looked up): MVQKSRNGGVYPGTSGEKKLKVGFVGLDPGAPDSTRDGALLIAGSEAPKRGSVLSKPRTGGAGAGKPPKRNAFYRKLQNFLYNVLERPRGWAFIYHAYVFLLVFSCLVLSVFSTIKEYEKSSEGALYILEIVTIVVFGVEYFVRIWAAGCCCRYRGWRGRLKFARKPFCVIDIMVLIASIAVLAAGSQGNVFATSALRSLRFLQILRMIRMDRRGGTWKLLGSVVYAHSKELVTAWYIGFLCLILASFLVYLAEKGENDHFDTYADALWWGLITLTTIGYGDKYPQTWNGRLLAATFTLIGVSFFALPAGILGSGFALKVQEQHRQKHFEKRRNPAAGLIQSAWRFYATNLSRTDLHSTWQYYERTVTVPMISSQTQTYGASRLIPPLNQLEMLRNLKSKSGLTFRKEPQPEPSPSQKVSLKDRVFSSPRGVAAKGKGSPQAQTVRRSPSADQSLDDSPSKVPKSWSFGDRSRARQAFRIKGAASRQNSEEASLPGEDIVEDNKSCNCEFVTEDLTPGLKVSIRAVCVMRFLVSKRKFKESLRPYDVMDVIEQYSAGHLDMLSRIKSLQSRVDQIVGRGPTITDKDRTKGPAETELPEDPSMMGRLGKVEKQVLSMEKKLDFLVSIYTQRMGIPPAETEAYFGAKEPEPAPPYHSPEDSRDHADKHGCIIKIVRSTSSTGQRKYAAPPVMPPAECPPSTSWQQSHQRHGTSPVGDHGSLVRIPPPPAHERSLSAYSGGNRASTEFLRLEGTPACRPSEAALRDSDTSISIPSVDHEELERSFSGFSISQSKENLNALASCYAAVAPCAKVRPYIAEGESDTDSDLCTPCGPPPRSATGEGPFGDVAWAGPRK

`Cc1cc(C)cc(NC(=O)NC2CCCCCCC2)c1`: the inhibition was 146% (active) in assay [1] and 164% (active) in assay [5]. For the same compound, the fluorescence ratio (Tl flux) in assay [2] is 0.465. Moreover, the compound was classed as active in assay [3]. Besides, in assay [4], the outcome was inactive.
For the compound `CC1CCCN(C(C(=O)Nc2ccc(C(C)C)cc2)c2ccc3c(c2)OCO3)C1` (stereo unspecified), the inhibition in assay [1] is 132% (active); in assay [4] it was 99.7% (active); in assay [5] it was 164% (active). In addition, the fluorescence ratio (Tl flux) in assay [2] was 0.429. The compound was called inactive in assay [3].
Regarding `Clc1cccc(-c2nc(NCC3CCCO3)c3ccccc3n2)c1` (stereo unspecified), the results for the inhibition in assay [1], in assay [4] and in assay [5] were 116% (active), 118% (active) and 154% (active), respectively. Further, the fluorescence ratio (Tl flux) in assay [2] is 0.394. Also, the result in assay [3] was inactive.
As for `CC(C)(CCl)C(=O)Nc1ccc(Sc2ccc(F)cc2)cc1`, the inhibition in assay [1] was 166% (active); in assay [4] it was 111% (active). In addition, the fluorescence ratio (Tl flux) in assay [2] was 0.393.
For the compound `Cc1c(C(=O)OC(C)C)sc(NC(=O)c2cccnc2)c1C#N`, the inhibition was 74% (active) in assay [1], 78% (active) in assay [4] and 48.5% (active) in assay [5]. In addition, the fluorescence ratio (Tl flux) in assay [2] was 0.489.
`O=C(Nc1nnc(S(=O)(=O)N2CCCCCC2)s1)c1cccc(Br)c1`: the inhibition in assay [1] was 57% (active). The fluorescence ratio (Tl flux) in assay [2] is 0.485. For the same compound, the compound was called inactive in assay [4] and in assay [5].
As for `S=C(NCCCc1ccccc1)Nc1ccc(Br)cc1`, the results for the inhibition in assay [1] and in assay [5] were 150% (active) and 76.5% (active), respectively. The fluorescence ratio (Tl flux) in assay [2] was 0.591. For the same compound, the compound was called inactive in assay [3] and in assay [4].
Regarding `CCn1c(C)c(C)c2cc(C(=O)N3CCN(c4cccc(C)c4C)CC3)ccc21`, the inhibition was 106% (active) in assay [1], 66.3% (active) in assay [4] and 180% (active) in assay [5]. In assay [2], the fluorescence ratio (Tl flux) was 0.475. Besides, the call in assay [3] was inactive.
`CCOC(=O)C1CCN(c2ncnc3c2oc2ccc(Br)cc23)CC1`: the inhibition in assay [1] was 150% (active); in assay [4], 129% (active); in assay [5], 193% (active). Moreover, the fluorescence ratio (Tl flux) in assay [2] was 0.39. Moreover, the call in assay [3] was inactive.
In the case of `Cc1cccc(-n2cc(CN3CCN(C(=O)c4ncn[nH]4)CC3)c(-c3cccc(F)c3)n2)c1`, the inhibition in assay [1] is 45.5% (active). Moreover, in assay [2], the fluorescence ratio (Tl flux) is 0.435. Further, the result in assay [4] and in assay [5] was inactive.
With `Cc1nc(N2CCN(c3ccccn3)CC2)c2c(C)c(C(=O)Nc3ccc(F)c(Cl)c3)sc2n1`, the inhibition in assay [1] is 160% (active); in assay [4] it was 124% (active). For the same compound, the fluorescence ratio (Tl flux) in assay [2] was 0.345 (active).
In the case of `CCCN1Cc2cccc(C(=O)NCc3ccccc3)c2C1=O`, the inhibition in assay [1] was 83% (active); in assay [5], 80% (active). Further, the fluorescence ratio (Tl flux) in assay [2] is 0.478. Moreover, the compound was classed as inactive in assay [4].
For `C=CCSc1nsc(NC(=O)Nc2cccc(C(C)=O)c2)n1`, the values for the inhibition in assay [1], in assay [4] and in assay [5] were 100% (active), 74% (active) and 60% (active), respectively. In assay [2], the fluorescence ratio (Tl flux) is 0.489. Besides, the compound was called inactive in assay [3].
For the compound `C=CCOC(=O)C1=C(C)NC(SCC(=O)OCC)=C(C#N)C1c1ccc(C)cc1` (stereo unspecified), the figures for the inhibition in assay [1], in assay [4] and in assay [5] were 124% (active), 115% (active) and 160% (active), respectively. The fluorescence ratio (Tl flux) in assay [2] is 0.425. Moreover, the outcome in assay [3] was active.
For `CNC(=O)c1ccsc1NC(=O)c1ccc(S(=O)(=O)N2CCc3ccccc32)cc1`, the inhibition in assay [1] is 97% (active); in assay [4] it was 115% (active); in assay [5] it was 170% (active). The fluorescence ratio (Tl flux) in assay [2] is 0.446.
For `CCc1noc(C)c1C(=O)Oc1ccc(N(C)S(=O)(=O)c2ccc(C)c(C)c2)cc1`, the figures for the inhibition in assay [1], in assay [4] and in assay [5] were 108% (active), 95.3% (active) and 83.5% (active), respectively. Moreover, the fluorescence ratio (Tl flux) in assay [2] was 0.408. Also, in assay [3], the result was inactive.
For `Cc1cc(Br)ccc1NC(=O)c1cnc(N2CCN(c3ccccn3)CC2)c2ccccc12`, the results for the inhibition in assay [1], in assay [4] and in assay [5] were 89% (active), 94.7% (active) and 124% (active), respectively. Also, in assay [2], the fluorescence ratio (Tl flux) was 0.444. Also, the result in assay [3] was inactive.
`O=C(Nc1ccc(Cl)c(Cl)c1)N1CC=C(c2ccccc2)CC1`: the inhibition is 122% (active) in assay [1], 110% (active) in assay [4] and 134% (active) in assay [5]. For the same compound, in assay [2], the fluorescence ratio (Tl flux) is 0.411. For the same compound, the call in assay [3] was inactive.
On to `c1ccc2c(c1)C(=NC1CCCCC1)NC2=NC1CCCCC1`, for which the inhibition in assay [1] is 48% (active). The fluorescence ratio (Tl flux) in assay [2] was 0.526. The compound was called inactive in assay [4] and in assay [5].
In the case of `S=C(Nc1cccc(Cl)c1)Nc1ccc2c(c1)OCCO2`, the inhibition in assay [1] is 81% (active); in assay [5], 47% (active). The fluorescence ratio (Tl flux) in assay [2] was 0.444. Besides, in assay [4], the result was inactive.
With `COc1ccc(-c2csc3ncnc(N4CCN(S(=O)(=O)c5cccc(F)c5)CC4)c23)cc1`, the inhibition in assay [1] was 92.5% (active); in assay [4], 77% (active); in assay [5], 122% (active). Besides, the fluorescence ratio (Tl flux) in assay [2] is 0.403. Further, in assay [3], the outcome was inactive.
For the compound `CCNC(=O)c1ccc(OCC(=O)Nc2ccc(F)cc2)c(OC)c1`, the inhibition is 0% [the number is a placeholder, only the call stands] in assay [1] and 51% (active) in assay [5]. In addition, the fluorescence ratio (Tl flux) in assay [2] was 0.446. Also, the compound was classed as inactive in assay [4].
Take `O=C1CCCN1CCCNC(=S)Nc1ccc(F)c(Cl)c1`: the inhibition in assay [1] was 51% (active); in assay [4], 72.7% (active); in assay [5] it was 58.5% (active). Besides, in assay [2], the fluorescence ratio (Tl flux) is 0.445.
In the case of `Fc1ccc2[nH]c3c(N4CCSCC4)ncnc3c2c1`, the inhibition in assay [1] was 162% (active). Also, the fluorescence ratio (Tl flux) in assay [2] was 0.362 (active). Also, the compound was called inactive in assay [4] and in assay [5].
`CC(C)OCCCNc1ncnc2c1[nH]c1ccc(F)cc12`: the inhibition in assay [1] is 95.5% (active). Moreover, the fluorescence ratio (Tl flux) in assay [2] was 0.443. For the same compound, the compound was classed as active in assay [3]. Besides, the call in assay [4] and in assay [5] was inactive.
As to `CCSc1nsc(NC(=O)Nc2cccc(C(C)=O)c2)n1`, the inhibition in assay [1] was 112% (active). The fluorescence ratio (Tl flux) in assay [2] was 0.514. The call in assay [3], in assay [4] and in assay [5] was inactive.
Turning to `CCOC(=O)c1cnc(SC)nc1Sc1ccc(Cl)cc1Cl`, the inhibition in assay [1] is 97.5% (active); in assay [4], 93% (active); in assay [5], 111% (active). For the same compound, the fluorescence ratio (Tl flux) in assay [2] is 0.406. For the same compound, the result in assay [3] was inactive.
For `O=C(Nc1ccc(F)cc1)c1cccnc1N1CCOCC1`, the results for the inhibition in assay [1] and in assay [5] were 44% (active) and 53.5% (active), respectively. In assay [2], the fluorescence ratio (Tl flux) was 0.517. For the same compound, the call in assay [4] was inactive.
On to `CN(c1cccc(NC(=O)Nc2ccc(Cl)cc2)c1)S(C)(=O)=O`, for which the inhibition in assay [1] is 59.5% (active); in assay [5] it was 42.5% (active). The fluorescence ratio (Tl flux) in assay [2] was 0.545. Moreover, the compound was classed as inactive in assay [4].
`N#Cc1c(/N=C/N2CCCC2)oc(-c2ccccc2)c1-c1ccccc1`: the values for the inhibition in assay [1], in assay [4] and in assay [5] were 70% (active), 74.3% (active) and 79% (active), respectively. In addition, in assay [2], the fluorescence ratio (Tl flux) was 0.445.
Turning to `CCc1cc(C(c2ccccc2OC)N2CCOCC2)c(NC(=O)c2ccccc2)s1` (stereo unspecified), the figures for the inhibition in assay [1] and in assay [5] were 102% (active) and 132% (active), respectively. The fluorescence ratio (Tl flux) in assay [2] is 0.335 (active).
